Experimental data gathered from unrelated publications.
Each line is one published result; the experiments were not run side by side.
Target: Ephrin type-B receptor 4 (EPHB4, Homo sapiens, UniProt P54760)
One construct used (P54760 16-987): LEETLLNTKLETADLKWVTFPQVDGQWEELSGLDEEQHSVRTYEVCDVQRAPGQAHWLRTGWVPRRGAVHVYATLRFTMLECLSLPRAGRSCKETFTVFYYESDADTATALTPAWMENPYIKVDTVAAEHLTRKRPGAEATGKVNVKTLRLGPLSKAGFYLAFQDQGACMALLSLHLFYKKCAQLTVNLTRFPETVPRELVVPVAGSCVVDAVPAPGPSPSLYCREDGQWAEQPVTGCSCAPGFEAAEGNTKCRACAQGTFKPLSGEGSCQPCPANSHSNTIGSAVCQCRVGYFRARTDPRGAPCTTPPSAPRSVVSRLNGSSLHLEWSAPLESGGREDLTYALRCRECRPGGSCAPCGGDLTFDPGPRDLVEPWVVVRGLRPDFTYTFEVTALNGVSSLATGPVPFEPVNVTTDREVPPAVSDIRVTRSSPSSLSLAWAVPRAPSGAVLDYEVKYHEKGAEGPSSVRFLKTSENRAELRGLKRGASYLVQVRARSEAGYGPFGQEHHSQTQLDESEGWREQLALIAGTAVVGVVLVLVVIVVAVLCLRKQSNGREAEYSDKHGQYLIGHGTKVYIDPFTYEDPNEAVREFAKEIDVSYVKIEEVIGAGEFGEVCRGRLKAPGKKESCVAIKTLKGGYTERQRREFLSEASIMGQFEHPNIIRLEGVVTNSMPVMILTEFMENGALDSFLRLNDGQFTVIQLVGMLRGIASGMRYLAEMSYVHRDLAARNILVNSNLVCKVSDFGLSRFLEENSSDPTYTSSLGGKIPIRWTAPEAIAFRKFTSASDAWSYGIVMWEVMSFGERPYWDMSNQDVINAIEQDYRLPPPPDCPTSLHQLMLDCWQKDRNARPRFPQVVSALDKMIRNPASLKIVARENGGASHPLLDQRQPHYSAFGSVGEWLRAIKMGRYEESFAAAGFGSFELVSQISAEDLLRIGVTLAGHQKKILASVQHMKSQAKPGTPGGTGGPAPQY

| Compound | test | conditions | remaining binding |
| --- | --- | --- | --- |
| Cn1cc(Cl)c2c(Oc3c(F)cc(Nc4cc(Cl)nc(N)n4)cc3F)ccnc21 | cell-free assay, competition with immobilised ligand | 0.1 µM | 100% |
| CN(CCCC(F)(F)F)c1nccc(-c2cnn3ncccc23)n1 | binding | 1 µM | 93% |
| CCN1CCN(Cc2ccc(C(=O)Nc3ccc(C)c(Oc4ccc5c(c4)CC(=O)N5)c3)cc2C(F)(F)F)CC1 | binding, competition with immobilised ligand | 1 µM | 90% |
| C[C@@H]1CCN(c2nccc(-c3cnn4ncccc34)n2)C1 | binding | 1 µM | 100% |
| CCCCN(CCCC)C(=O)CN1C[C@@H](c2cc(OC)c3c(c2)OCO3)[C@H](C(=O)O)[C@H]1CC(C)(C)CCC | cell-free assay, competition with immobilised ligand | 1 µM | 98.5% |
| CN(C)c1nccc(-c2cnc3ncccn23)n1 | binding | 1 µM | 100% |
| Cc1cnc(Nc2ccc(C(=O)N3CCC(N4CCCC4)CC3)cc2)nc1-c1cc2ccccc2s1 | binding, competition with immobilised ligand | 1 µM | 27% |
| CN(C)c1nccc(-c2cnn3ncccc23)n1 | binding | 1 µM | 100% |
| c1cncc(-c2cccc(Nc3nccc(NC4CCCCC4)n3)c2)c1 | binding, competition with immobilised ligand | 10 µM | 89% |
| COc1cnc(Nc2cccc(S(N)(=O)=O)c2)nc1N1CCN(c2ccccc2)C(=O)C1 | binding, competition with immobilised ligand | 1 µM | 100% |
| F[C@@H]1CCN(c2nccc(-c3cnn4ncccc34)n2)C1 | binding | 1 µM | 90% |
| COc1cnc(Nc2cccc(S(N)(=O)=O)c2)nc1N1CCN(c2ccccc2)CC1 | binding, competition with immobilised ligand | 1 µM | 96% |
| O=C(NCC1CCOCC1)c1n[nH]cc1NC(=O)c1c(F)cccc1F | binding, competition with immobilised ligand | 1 µM | 100% |
| C[C@@H]1CN(c2cc(-c3n[nH]c4ccc(OC5(C)CC5)cc34)ncn2)C[C@H](C)O1 | cell-free assay, competition with immobilised ligand | 0.1 µM | 79% |
| O=C(NCCCN1CCOCC1)c1ccc(Nc2ncc(Cl)c(-c3ccc(Cl)s3)n2)cc1 | binding, competition with immobilised ligand | 1 µM | 91% |
| CCOC(=O)c1cc2cc(-c3cc(C(=O)NCc4ccc(C(=O)O)cc4)nn3C)ccc2[nH]1 | cell-free assay, competition with immobilised ligand | 0.1 µM | 99% |
| N[C@@H]1CCN(c2nccc(-c3cnn4ncccc34)n2)C1 | binding | 1 µM | 100% |
| O=c1nc(-c2ccccn2)sc2ccccc12 | cell-free assay, competition with immobilised ligand | 1 µM | 100% |
| FC(F)(F)Oc1cccc(-c2cnc3ccc(-c4ccncc4)nn23)c1 | cell-free assay, competition with immobilised ligand | 5 µM | 87% |
| C[C@H](c1ccc(F)cc1)N(Cc1cccc(C(=O)O)c1)C(=O)c1cnc2ccccc2c1 | cell-free assay, competition with immobilised ligand | 1 µM | 100% |
| O=C(c1ccc(Nc2ncc(Cl)c(-c3cc4ccccc4s3)n2)cc1)N1CCC(N2CCCC2)CC1 | binding, competition with immobilised ligand | 1 µM | 65% |
